Reference: ChEMBL document CHEMBL1157074, “Hyaluronidase inhibitors from "Cimicifugae Rhizoma" (a mixture of the rhizomes of Cimicifuga dahurica and C. heracleifolia)” (J Nat Prod, 2010)

test: Inhibition of bovine testis hyaluronidase type 4 after 20 mins by modified Morgan-Elson method; design: species or system Bos taurus
Summary of the method: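 Bovine testis hyaluronidase (Type IV-S, 400 NF units/mL stock) preincubated with sample in 0.1 mol/L acetate buffer pH 3.5, 20 min, 37 °C. Activated with 2.5 mmol/L CaCl2 for 20 min, then rooster-comb potassium hyaluronate (0.4 mg/mL stock) added for 40 min. Stopped with NaOH, boiled with boric acid, p-dimethylaminobenzaldehyde colour read at 585 nm. Percent inhibition corrected against blanks.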

| Compound | IC50 |
| --- | --- |
| O=C(/C=C/c1ccc(O)cc1)O[C@H](C(=O)O)[C@](O)(Cc1ccc(O)c(O)c1)C(=O)O [CIMICIFUGIC ACID C] | 251 µM |
| O=C(O[C@H](C(=O)O)[C@](O)(Cc1ccc(O)c(O)c1)C(=O)O)c1ccc(O)cc1 [CIMICIFUGIC ACID H] | 525 µM |
| COc1cc(/C=C/C(=O)O[C@H](C(=O)O)[C@](O)(Cc2ccc(O)cc2)C(=O)O)cc(OC)c1O [CIMICIFUGIC ACID J] | 193 µM |
| O=C(/C=C/c1ccc(O)c(O)c1)O[C@H](Cc1ccc(O)c(O)c1)C(=O)O [ROSMARINIC ACID] | 545 µM |
| COc1cc(/C=C/C(=O)O[C@H](C(=O)O)[C@](O)(Cc2ccc(O)c(O)c2)C(=O)O)ccc1O[C@@H]1O[C@H](CO)[C@H](O)[C@H](O)[C@H]1O [SHOMASIDE A] | 573 µM |
| COc1cc(/C=C/C(=O)O[C@H](C(=O)O)[C@](O)(Cc2ccc(O)cc2)C(=O)O)ccc1O[C@@H]1O[C@H](CO)[C@H](O)[C@H](O)[C@H]1O [SHOMASIDE B] | 430 µM |
| COc1cc(/C=C/C(=O)O[C@H](C(=O)O)[C@](O)(Cc2ccc(O)cc2)C(=O)O)ccc1O[C@@H]1O[C@H](CO)[C@@H](O)[C@H](O)[C@H]1O [SHOMASIDE C] | 663 µM |
| COC(=O)C(O)C(Cc1ccc(O)cc1)(OC(=O)/C=C/c1ccc(O[C@@H]2O[C@H](CO)[C@@H](O)[C@H](O)[C@H]2O)c(OC)c1)C(=O)O (some centres not stated) [SHOMASIDE D] | > 658 µM |
| COc1cc(OC(=O)/C=C/c2ccc(O[C@@H]3O[C@H](CO)[C@H](O)[C@H](O)[C@H]3O)c(OC)c2)ccc1CCO [SHOMASIDE E] | > 790 µM |

Stronger by IC50, values ahead:

| IC50 | Compound |
| --- | --- |
| 112 µM | COc1cc(/C=C/C(=O)O[C@H](C(=O)O)[C@](O)(Cc2ccc(O)c(O)c2)C(=O)O)ccc1O [CIMICIFUGIC ACID A] |
| 82 µM | COc1ccc(/C=C/C(=O)O[C@H](C(=O)O)[C@](O)(Cc2ccc(O)c(O)c2)C(=O)O)cc1O [CIMICIFUGIC ACID B] |
| 153 µM | O=C(/C=C/c1ccc(O)c(O)c1)O[C@H](C(=O)O)[C@](O)(Cc1ccc(O)cc1)C(=O)O [CIMICIFUGIC ACID D] |
| 120 µM | COc1cc(/C=C/C(=O)O[C@H](C(=O)O)[C@](O)(Cc2ccc(O)cc2)C(=O)O)ccc1O [CIMICIFUGIC ACID E] |
| 92 µM | COc1ccc(/C=C/C(=O)O[C@H](C(=O)O)[C@](O)(Cc2ccc(O)cc2)C(=O)O)cc1O [CIMICIFUGIC ACID F] |
| 138 µM | COc1ccc(/C=C/C(=O)O[C@H](C(=O)O)[C@](O)(Cc2ccc(O)c(O)c2)C(=O)O)cc1OC [CIMICIFUGIC ACID G] |
| 143 µM | COc1cc(/C=C/C(=O)O[C@H](C(=O)O)[C@](O)(Cc2ccc(O)c(O)c2)C(=O)O)cc(OC)c1O [CIMICIFUGIC ACID I] |
| 144 µM | O=C(/C=C/c1ccc(O)c(O)c1)O[C@H](C(=O)O)[C@](O)(Cc1ccc(O)c(O)c1)C(=O)O [FUKINOLIC ACID] |
